TRPC4 agonist = activators of mouse TRPC4 channel, primary screen, Fluo4 calcium, HEK293 TRPC4beta/mu-opioid cells; Short transient receptor potential channel 4 (Mus musculus), Q9QUQ5; Fluo4 calcium fluorescence; active compounds read high; B-score at 10 µM; 0.49% of 310,000 active; AID 2237, 2010;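 active = B-score above 5 SD of library B-scores, and initial fluorescence ratio not above library mean plus 5 SD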;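 note: positive B-score marks a calcium rise read as TRPC4 activation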
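Incubation: 45 min room-temperature Fluo4 loading, 110 s read / System: HEK293 cells stably co-expressing mouse TRPC4beta and mu-opioid receptor / Signal: Fluo4 fluorescence, kinetic / Control set: buffer (low) and maximal DAMGO (high) / Measure: integrated baseline-normalised fluorescence ratio, converted to per-well B score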
TRPC6 inhibitor = mouse TRPC6 channel inhibitors, primary screen, cell-based, HEK293, membrane potential dye; ACh-evoked depolarization; active compounds read low; Short transient receptor potential channel 6 (Mus musculus), Q61143; B-score at 10 µM; 1.1% of 310,000 active;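 active = B-score under library mean minus 3 SD, initial fluorescence not abnormally high, positive integrated signal ratio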;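 note: B-score derived from integrated fluorescence ratio over the kinetic read; more negative B-score means stronger inhibition of depolarization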
Target sequence (Q61143 whole entry, looked up): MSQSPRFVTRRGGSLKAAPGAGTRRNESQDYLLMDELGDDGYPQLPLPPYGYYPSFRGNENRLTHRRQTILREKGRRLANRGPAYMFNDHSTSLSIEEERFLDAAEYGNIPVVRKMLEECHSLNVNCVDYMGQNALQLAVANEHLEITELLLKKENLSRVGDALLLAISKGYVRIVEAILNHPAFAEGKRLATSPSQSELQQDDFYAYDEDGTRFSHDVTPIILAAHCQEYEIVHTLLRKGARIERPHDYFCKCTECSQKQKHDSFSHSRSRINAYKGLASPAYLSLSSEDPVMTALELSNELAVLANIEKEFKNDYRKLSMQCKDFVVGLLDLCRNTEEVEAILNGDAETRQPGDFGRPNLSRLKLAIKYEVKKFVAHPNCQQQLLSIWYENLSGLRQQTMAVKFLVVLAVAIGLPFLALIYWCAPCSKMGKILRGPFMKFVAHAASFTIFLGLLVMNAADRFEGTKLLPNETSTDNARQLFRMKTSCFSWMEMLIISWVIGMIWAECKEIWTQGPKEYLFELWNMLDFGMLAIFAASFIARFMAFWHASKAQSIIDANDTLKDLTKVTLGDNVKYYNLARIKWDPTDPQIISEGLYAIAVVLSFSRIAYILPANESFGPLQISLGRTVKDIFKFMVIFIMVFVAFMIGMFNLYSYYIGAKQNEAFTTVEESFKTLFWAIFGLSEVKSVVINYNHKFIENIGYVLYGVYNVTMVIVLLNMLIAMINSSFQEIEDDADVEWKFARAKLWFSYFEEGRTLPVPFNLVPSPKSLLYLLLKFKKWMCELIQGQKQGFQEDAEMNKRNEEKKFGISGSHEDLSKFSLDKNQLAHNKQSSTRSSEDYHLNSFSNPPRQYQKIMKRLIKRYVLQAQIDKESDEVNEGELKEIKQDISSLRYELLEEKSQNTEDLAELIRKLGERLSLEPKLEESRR
TRPC4 PAM = positive allosteric modulators of TRPC4, primary screen, cell-based, mouse TRPC4beta, HEK293 mu-opioid, Fluo-4 calcium; B-score at 10 µM; 0.42% of 310,000 active; AID 2227, 2009; DAMGO EC20, Fluo-4 Ca2+ flux; active compounds read high;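 active = B-score of calcium response area above 5 SD of library B-scores, with initial fluorescence ratio within 5 SD of library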;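 note: B-score of integrated fluorescence ratio over time as area under calcium response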
TRPC6 activator = mouse TRPC6 channel activators, primary screen, cell-based, HEK293, membrane potential dye; Short transient receptor potential channel 6 (Mus musculus), Q61143; 0.13% of 310,000 active; B-score at 10 µM; HEK293-TRPC6 membrane potential dye fluorescence; active compounds read high;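 active = B-score of the integrated fluorescence ratio above library mean plus 3 SD, and starting fluorescence ratio within library mean plus 5 SD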;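 note: higher score means more depolarization so channel activation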
TRPC4 block = inhibitors of mouse TRPC4 channel, primary screen, Fluo4 calcium, HEK293 TRPC4beta/mu-opioid cells; AID 2247, 2010; Short transient receptor potential channel 4 (Mus musculus), Q9QUQ5; 0.39% of 300,000 active; B-score at 10 µM; DAMGO-evoked Fluo4 calcium flux; active compounds read low;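 active = B-score over 3 SD under the library average, no early fluorescence shift, positive overall ratio signal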
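Material: HEK293 cells with stable TRPC4beta plus mu-opioid receptor expression / Probe or stimulus: DAMGO in two steps, submaximal then maximal / Compound: single concentration per test compound / Technique: kinetic Fluo4 fluorescence imaging of calcium influx / Read-out: per-well B score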
TRPC4 spec 2 = second selectivity test of TRPC6 inhibitors: effect on mouse TRPC4; shares compounds with TRPC6 inhibitor; HEK293 TRPC4/MOR, membrane potential dye fluorescence; channel activated by saturating DAMGO dose; inhibition, % at 10 µM; 42% of 920 active;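 active = compounds whose fluorescence signal differed from control wells by over 3 SD, either direction, in both duplicate plates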
TRPC4 spec = mouse TRPC4 modulation by TRPC6 hits, confirmation, selectivity assay for TRPC6 inhibitor project, cell-based, HEK293 TRPC4/mu-opioid, membrane potential dye | shares compounds with TRPC6 inhibitor | 61% of 920 active | AID 2777, 2010 | activity change, negative = inhibition, % at 10 µM | membrane potential fluorescence;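 active = rise or fall in signal beyond 3 SD of buffer-only wells in both replicate plates, either sign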;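 note: integrated kinetic ratio of fluorescence range over baseline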
HEK293 MPD ctr 2-1 = nonspecific membrane potential effects, parental HEK293, confirmation, counter-screen for TRPC6 inhibitor project, cell-based, second counter screen. shares compounds with TRPC6 inhibitor. signal change vs control, % at 10 µM. 31% of 920 active. AID 2779, 2010. parental HEK293 membrane potential dye fluorescence; maximal acetylcholine challenge after compound addition;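 active = membrane potential signal moving either way by over 3 SD of the maximum-effect control, in both duplicate plates, meaning non-specific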
HEK293 MPD ctr-1 = membrane potential modulation in parental HEK293, confirmation, counter-screen for TRPC6 inhibitor project, cell-based; shares compounds with TRPC6 inhibitor; parental HEK293 membrane potential dye fluorescence; membrane potential signal change, % at 10 µM; 60% of 920 active; AID 2780, 2010;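 active = membrane potential signal shifting up or down by more than 3 SD of buffer-only wells, on both duplicate plates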
HEK293 MPD ctr-2 = parental HEK293 membrane potential modulation, confirmation, counter-screen for TRPC6 modulator project, cell-based; AID 488924, 2010; membrane potential dye fluorescence; 51% of 2,400 active; membrane potential signal change, % at 10 µM; shares compounds with TRPC6 inhibitor;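 active = membrane potential signal moves up or down beyond 5 SD from buffer-only wells, on both duplicate plates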
HEK293 MPD ctr 2-2 = second check of TRPC6 modulator effects in parental HEK293 cells | inhibition, % at 10 µM | membrane potential dye fluorescence; after compound, maximal acetylcholine stimulation | 14% of 2,400 active | shares compounds with TRPC6 inhibitor | AID 488926;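 active = membrane potential signal drops by more than 5 SD from the mean control signal, in both duplicate plates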;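 note: plate controls were acetylcholine ECmax control wells for no effect and buffer only wells for full effect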
TRPC4 ctr mod = TRPC4 modulation by TRPC6 hit compounds, confirmation, selectivity assay for TRPC6 modulator project, cell-based, HEK293 TRPC4/mu-opioid, membrane potential dye, mouse. shares compounds with TRPC6 inhibitor. membrane potential fluorescence. percent change from control (negative = decrease, positive = increase), % at 10 µM. 69% of 2,400 active;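 active = membrane potential signal moved up or down beyond 5 SD of buffer control wells, in both duplicate plates, actives on both sides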;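 note: plate controls were assay buffer wells for no effect and DAMGO maximal-effect wells for full effect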
TRPC4 ctr inh 2 = second selectivity test of TRPC6 modulators against mouse TRPC4. inhibition, % at 10 µM. HEK293 TRPC4/mu-opioid, membrane potential dye fluorescence; stimulated with maximal-effect DAMGO. AID 488928. 55% of 2,400 active. shares compounds with TRPC6 inhibitor;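 active = drop in membrane potential signal beyond 5 SD of the control wells in both duplicate plates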;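 note: TRPC4 counter screen for TRPC6 hits run under conditions tuned for TRPC6 not TRPC4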
TRPC6 inh conf = mouse TRPC6 channel inhibitors, confirmation, HEK293 cells, membrane potential dye, duplicate; inhibition, % at 10 µM; 43% of 3,300 active; shares compounds with TRPC6 inhibitor; ACh-evoked depolarization;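 active = fluorescence ratio falls more than 5 SD below the full-stimulation control mean, in both duplicate runs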;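 note: integrated fluorescence ratio of peak minus minimum over baseline after agonist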
TRPC6 act confirm = mouse TRPC6 channel activators, confirmation, HEK293 cells, membrane potential dye, duplicate. shares compounds with TRPC6 inhibitor. HEK293-TRPC6 membrane potential dye fluorescence, FDSS. activation, % at 10 µM. 11% of 2,800 active;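 active = ratio signal rise beyond 5 SD above unstimulated control wells' mean, seen in both duplicate runs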;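 note: plate controls were buffer EC0 wells for no effect and acetylcholine ECmax response for full effect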
* marks the source's active call; other numbers are inactive results. A selection: hits, their analogues and other compounds. The true share with any hit is near 2.3%.

Results for CCCCc1ncc(CN2CCCC(C(=O)c3ccc(SC)cc3)C2)[nH]1 (stereo not given) ?
TRPC4 agonist: inactive; TRPC6 inhibitor: inactive; TRPC4 PAM: inactive; TRPC6 activator: inactive; TRPC4 block: -6*

Results for CN(C)P(=O)(CCl)Nc1ccccc1 (stereo not given) ?
TRPC4 agonist: inactive; TRPC6 inhibitor: inactive; TRPC4 PAM: inactive; TRPC6 activator: inactive; TRPC4 block: inactive

Results for COc1ccc(OCCOc2cccc(C=C3C(=O)NC(=O)NC3=O)c2)cc1 ?
TRPC4 agonist: inactive; TRPC6 inhibitor: inactive; TRPC4 PAM: inactive; TRPC6 activator: inactive; TRPC4 block: inactive

How did O=[N+]([O-])c1ccc(C[n+]2c(-c3ccccc3)cc(-c3ccccc3)cc2-c2ccccc2)cc1 do in these assays?
TRPC4 agonist: inactive; TRPC6 inhibitor: inactive; TRPC4 PAM: inactive; TRPC6 activator: inactive; TRPC4 block: inactive

Results for Cc1ccc(OP(=O)(O)Oc2ccc(C)cc2)cc1 ?
TRPC4 agonist: inactive; TRPC6 inhibitor: -6.5*; TRPC4 PAM: inactive; TRPC6 activator: inactive; TRPC4 block: inactive; HEK293 MPD ctr-2: inactive; HEK293 MPD ctr 2-2: inactive; TRPC4 ctr mod: inactive; TRPC4 ctr inh 2: inactive; TRPC6 inh conf: inactive
